Measurements published in ChEMBL document CHEMBL2380249, “Synthesis and evaluation of Janus type nucleosides as potential HCV NS5B polymerase inhibitors” (Bioorg Med Chem Lett, 2013).

Assays:
[1] = Cytotoxicity against human CEM cells; assay type: cell-based; details: CEM (CCRF-CEM) cells
[2] = Cytotoxicity against human HuH7 cells assessed as reduction in rRNA levels at 120 hrs by RT-PCR analysis; assay type: cell-based, Huh-7
[3] = Cytotoxicity against human PBMC; assay type: cell-based
Hepatitis C virus = assay: Antiviral activity against Hepatitis C virus infected in human HuH7 cells; assay type: functional, organism-based, Hepacivirus hominis; details: Huh-7
Summary of the method: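 Subgenomic HCV replicon in Huh7 cells; HCV RNA extracted and amplified to measure inhibition of replication, with cytotoxicity determined in the same cells at the same time.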

[4] = system: Human immunodeficiency virus 1; assay: Antiviral activity against Human immunodeficiency virus 1 LAI infected in human PBMC; assay type: functional, organism-based; details: Human immunodeficiency virus 1, M:B_Lai
Summary of the method: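 HIV-1 LAI replication in primary human peripheral blood mononuclear cells, with AZT as positive control.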

[5] = Cytotoxicity against African green monkey Vero cells; assay type: cell-based; details: chlorocebus sabaeus

| EC50 (Hepatitis C virus) [µM] | EC90 (Hepatitis C virus) [µM] | EC50 [4] [µM] | EC90 [4] [µM] | SMILES | CC50 [1] [µM] | CC50 at 120 h [2] [µM] | CC50 [3] [µM] | CC50 [5] [µM] |
| --- | --- | --- | --- | --- | --- | --- | --- | --- |
| > 10 | > 10 | > 100 | > 100 | C[C@@]1(O)[C@H](O)[C@@H](CO)O[C@H]1n1c2ncnc(N)c2c2c(=O)[nH]c(S)nc21 | > 100 | > 10 | > 100 | > 100 |
| 3 | 17.9 | 3.3 | > 100 | C[C@@]1(O)[C@H](O)[C@@H](CO)O[C@H]1n1c2ncnc(N)c2c2c(=O)[nH]c(N)nc21 | 36.5 | 3 | 92.1 | > 100 |
| > 10 | > 10 | > 100 | > 100 | Nc1ncnc2c1c1c(N)ncnc1n2[C@@H]1O[C@H](CO)[C@@H](O)[C@H]1O | 29.5 | > 10 | 53.8 | 82.5 |
| > 10 | > 10 | > 100 | > 100 | C[C@@]1(O)[C@H](O)[C@@H](CO)O[C@H]1n1c2ncnc(N)c2c2c(=O)[nH]c(=O)[nH]c21 | > 100 | > 10 | > 100 | > 100 |
| > 10 | > 10 | ≥ 100 | ≥ 100 | C[C@@]1(O)[C@H](O)[C@@H](CO)O[C@H]1n1c2ncnc(N)c2c2c(N)ncnc21 | > 100 | > 10 | > 100 | > 100 |
| 3 | 22.5 | 9.4 | 24 | Nc1nc2c(c(=O)[nH]1)c1c(N)ncnc1n2[C@@H]1O[C@H](CO)[C@@H](O)[C@H]1O | 20.2 | < 10 | 3.1 | 63.1 |
| > 10 | > 10 | 9.6 | 30.2 | Nc1ncnc2c1c1c(=O)[nH]c(S)nc1n2[C@@H]1O[C@H](CO)[C@@H](O)[C@H]1O | 8.2 | > 10 | 2.9 | 43.1 |
| > 10 | > 10 | – | – | CCOC(=O)[C@H](C)NP(=O)(OC[C@H]1O[C@@H](n2c3ncnc(N)c3c3c(N)ncnc32)[C@](C)(O)[C@@H]1O)Oc1ccccc1 (stereo partly specified) | – | > 10 | – | – |

| SMILES | EC50 (Hepatitis C virus) [µM] | EC90 (Hepatitis C virus) [µM] | EC50 [4] [µM] | EC90 [4] [µM] | CC50 [1] [µM] | CC50 at 120 h [2] [µM] | CC50 [3] [µM] | CC50 [5] [µM] |
| --- | --- | --- | --- | --- | --- | --- | --- | --- |
| Cc1cn([C@H]2C[C@H](N=[N+]=[N-])[C@@H](CO)O2)c(=O)[nH]c1=O [ZIDOVUDINE] | > 10 | > 10 | – | 0.028 | 14.3 | > 10 | > 100 | 53 |
